According to ChEMBL document CHEMBL5154684 (J Med Chem, 2022):
Active and inactive are the calls of the source. The rule behind the calls is not given here.

Legend:
[1] = target: Rho-associated protein kinase 2 (Homo sapiens, UniProt O75116); assay: Inhibition of ROCK2 (unknown origin) using KEAKEKRQEQIAKRRRLSSLRASTSKSGGSQK-peptide as substrate incubated for 30 mins in presence of [gamma-33P]-ATP
Homo sapiens = organism: Homo sapiens; assay: Selectivity ratio of CD for Nrf2 activation in HEK293T cells to IC50 for inhibition of ROCK2 (unknown origin); format: cell-based
Summary of the method: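 Ratio of CD to ROCK2 IC50. CD is the concentration doubling ARE-luciferase over basal in transfected HEK293T cells after 16 h. […] Reactions were stopped with orthophosphoric acid and captured on P81 filters.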

[2] = target: T1, Nuclear factor erythroid 2-related factor 2 (Homo sapiens) (UniProt Q16236); assay: Activation of Nrf2 transcriptional activity in HEK293T cells transfected with TK-Renilla reporter vector and cotransfected with ARE-LUC vector measured after 16 hrs by dual-luciferase reporter gene assay; format: cell-based; settings: filed as activator, dose 6-60 µM, DDE = dose-dependent effect
T1 sequence (whole entry): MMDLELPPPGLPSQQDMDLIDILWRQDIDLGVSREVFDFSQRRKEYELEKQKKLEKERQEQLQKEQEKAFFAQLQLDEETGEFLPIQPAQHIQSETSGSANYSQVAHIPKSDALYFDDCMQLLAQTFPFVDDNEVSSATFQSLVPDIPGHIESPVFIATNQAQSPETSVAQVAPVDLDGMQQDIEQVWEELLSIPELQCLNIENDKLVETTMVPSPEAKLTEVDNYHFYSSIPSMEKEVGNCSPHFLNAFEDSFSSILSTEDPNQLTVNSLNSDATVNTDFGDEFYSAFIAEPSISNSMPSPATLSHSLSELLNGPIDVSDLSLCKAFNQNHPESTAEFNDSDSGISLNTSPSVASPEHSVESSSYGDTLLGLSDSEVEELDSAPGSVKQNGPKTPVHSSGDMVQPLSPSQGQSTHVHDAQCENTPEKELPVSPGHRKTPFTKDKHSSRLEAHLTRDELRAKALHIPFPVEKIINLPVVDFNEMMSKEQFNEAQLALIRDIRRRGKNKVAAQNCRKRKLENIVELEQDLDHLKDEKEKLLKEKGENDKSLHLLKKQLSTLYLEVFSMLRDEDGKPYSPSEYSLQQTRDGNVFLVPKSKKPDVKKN
Summary of the method: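 HEK293T cells were seeded and cultured 16 h, then co-transfected by calcium phosphate with 3×ARE-LUC and TK-Renilla. […] Lysates were read by dual-luciferase. Triplicates, at least twice. CD is the concentration that doubles luciferase over basal.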

[3] = target: T1, Nuclear factor erythroid 2-related factor 2 (Homo sapiens); assay: Induction of Nrf2 signalling pathway in ALS patient derived human lymphoblasts harboring SOD1 mutation assessed as increase in NQO1 mRNA level at 20 uM measured after 24 hrs by RT-qPCR analysis; format: cell-based; settings: Lymphoblastoid cell, filed as activator
Summary of the method: (§1)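 EBV-immortalized lymphoblastoid lines from controls, sALS and SOD1-ALS patients were grown in RPMI-1640 with 10% FBS. They were seeded at 1 × 10^6 cells/mL, serum-starved 12 h, then treated at 20 μM for 24 h. HMOX1 and NQO1 mRNA measured by qRT-PCR, normalized to β-actin mRNA. n = 6–7 controls, 5–6 sALS, 4 SOD1-ALS, ± S.E.M.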

[4] = target: T1, Nuclear factor erythroid 2-related factor 2 (Homo sapiens); assay: Activation of Nrf2 transcriptional activity in human SH-SY5Y cells assessed as increase in HMOX1 mRNA expression at 20 uM by RT-qPCR analysis; format: cell-based; settings: filed as activator, time 4-24 hrs, TDE = time-dependent effect
Summary of the method: (§2)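 SH-SY5Y cells (DMEM/Ham's F12, 10% FBS) were treated at 20 μM for 4, 8 and 24 h. HMOX1 and NQO1 mRNA measured by qRT-PCR, normalized to β-actin mRNA. Mean of n = 4 ± S.E.M., experiments done twice.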

[5] = target: T1, Nuclear factor erythroid 2-related factor 2 (Homo sapiens); assay: Activation of Nrf2 transcriptional activity in human SH-SY5Y cells assessed as induction of accumulation of Nrf2 in nucleus at 20 uM incubated for 30 to 240 mins by Immunoblotting analysis; format: cell-based; settings: filed as activator, time 60-240 min, in the assay text read “60 to 240 mins” for “30 to 240 mins”
Summary of the method: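 SH-SY5Y cells treated at 20 μM for 1, 2 and 4 h. Cytosolic and nuclear fractions were prepared by hypotonic NP-40 lysis followed by a nuclear extraction buffer. […] Duplicate, at least twice.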

Albumin [6] = target: T2, Albumin (Homo sapiens, UniProt P02768); assay: Binding affinity to human serum albumin assessed as association constant by Scatchard equation; format: ADME; settings: isolated protein
T2 sequence (P02768 whole entry): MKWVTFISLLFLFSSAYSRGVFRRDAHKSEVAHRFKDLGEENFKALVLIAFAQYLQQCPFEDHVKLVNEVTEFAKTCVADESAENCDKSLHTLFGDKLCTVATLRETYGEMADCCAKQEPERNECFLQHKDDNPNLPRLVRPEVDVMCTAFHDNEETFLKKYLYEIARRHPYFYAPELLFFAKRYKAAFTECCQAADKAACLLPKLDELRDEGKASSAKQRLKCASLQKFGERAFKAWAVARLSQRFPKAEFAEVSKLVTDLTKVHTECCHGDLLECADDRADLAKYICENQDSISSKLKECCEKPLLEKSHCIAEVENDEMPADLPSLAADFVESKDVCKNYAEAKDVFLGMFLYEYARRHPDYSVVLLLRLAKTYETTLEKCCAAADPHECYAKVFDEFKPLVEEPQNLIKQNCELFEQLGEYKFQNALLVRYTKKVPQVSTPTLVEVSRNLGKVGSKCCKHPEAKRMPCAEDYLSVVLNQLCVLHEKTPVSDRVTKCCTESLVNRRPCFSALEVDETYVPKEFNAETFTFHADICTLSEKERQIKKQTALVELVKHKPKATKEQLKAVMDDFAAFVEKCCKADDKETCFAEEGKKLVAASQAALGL

[7] = target: T1, Nuclear factor erythroid 2-related factor 2 (Homo sapiens); assay: Induction of Nrf2 signalling pathway in human lymphoblast assessed as increase in HMOX1 protein level at 20 uM measured after 24 hrs by immunoblot analysis; format: cell-based; settings: Lymphoblastoid cell, filed as activator
[8] = target: T1, Nuclear factor erythroid 2-related factor 2 (Homo sapiens); assay: Induction of Nrf2 signalling pathway in human lymphoblast assessed as increase in NQO1 mRNA level at 20 uM measured after 24 hrs by RT-qPCR analysis; format: cell-based; settings: Lymphoblastoid cell, filed as activator; summary of the method: as §1
[9] = target: T1, Nuclear factor erythroid 2-related factor 2 (Homo sapiens); assay: Induction of Nrf2 signalling pathway in ALS patient derived human lymphoblasts harboring SOD1 mutation assessed as increase in NQO1 protein level at 20 uM measured after 24 hrs by immunoblot analysis; format: cell-based; settings: Lymphoblastoid cell, filed as activator
[10] = Stability in pooled human liver microsomes assessed as intrinsic clearance at 8 uM in presence of NADPH measured upto 60 mins by HPLC-MS analysis; format: ADME, Microsome; settings: 1 h
[11] = target: T3, Nuclear factor erythroid 2-related factor 2 (Mus musculus) (UniProt Q60795); assay: Activation of Nrf2 transcriptional activity in KEAP1-/- mouse embryonic fibroblast cells assessed as increase in HMOX1 mRNA levels at 20 uM measured upto 24 hrs by RT-qPCR analysis; format: cell-based; settings: filed as activator
T3 sequence (whole entry): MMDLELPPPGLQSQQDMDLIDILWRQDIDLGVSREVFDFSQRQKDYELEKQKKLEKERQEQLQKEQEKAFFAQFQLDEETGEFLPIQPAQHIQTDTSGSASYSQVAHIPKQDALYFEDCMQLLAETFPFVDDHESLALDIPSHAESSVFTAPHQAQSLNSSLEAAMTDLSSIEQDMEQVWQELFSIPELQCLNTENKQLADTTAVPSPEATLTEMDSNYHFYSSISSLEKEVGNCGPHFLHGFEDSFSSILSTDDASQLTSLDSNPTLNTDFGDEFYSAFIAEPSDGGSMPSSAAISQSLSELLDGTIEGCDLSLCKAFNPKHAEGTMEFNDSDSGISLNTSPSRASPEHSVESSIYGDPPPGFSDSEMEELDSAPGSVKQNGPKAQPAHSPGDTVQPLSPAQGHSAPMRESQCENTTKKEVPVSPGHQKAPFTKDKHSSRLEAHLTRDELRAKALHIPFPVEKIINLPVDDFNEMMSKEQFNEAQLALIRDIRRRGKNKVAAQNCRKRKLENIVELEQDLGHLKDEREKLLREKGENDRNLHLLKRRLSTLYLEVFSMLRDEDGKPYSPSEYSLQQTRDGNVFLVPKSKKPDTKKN
Summary of the method: (§3)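 Keap1+/+ and Keap1–/– MEFs were grown in DMEM with 10% FBS and treated at 20 μM for 4, 8 and 24 h. HMOX1 and NQO1 mRNA measured by qRT-PCR, normalized to β-actin mRNA. n = 4 ± S.E.M., experiments done twice; two-way ANOVA with Bonferroni post hoc.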

[12] = target: T3, Nuclear factor erythroid 2-related factor 2 (Mus musculus); assay: Activation of Nrf2 transcriptional activity in KEAP1+/+ mouse embryonic fibroblast cells assessed as increase in HMOX1 mRNA levels at 20 uM by RT-qPCR analysis; format: cell-based; settings: filed as activator, time 4-24 hrs, TDE = time-dependent effect; summary of the method: as §3
[13] = target: T1, Nuclear factor erythroid 2-related factor 2 (Homo sapiens); assay: Activation of Nrf2 transcriptional activity in human SH-SY5Y cells assessed as increase in NQO1 mRNA expression at 20 uM by RT-qPCR analysis; format: cell-based; settings: filed as activator, time 4-24 hrs, TDE = time-dependent effect; summary of the method: as §2
[14] = target: T1, Nuclear factor erythroid 2-related factor 2 (Homo sapiens); assay: Induction of Nrf2 signalling pathway in human lymphoblast assessed as increase in NQO1 protein level at 20 uM measured after 24 hrs by immunoblot analysis; format: cell-based; settings: Lymphoblastoid cell, filed as activator
[15] = target: T1, Nuclear factor erythroid 2-related factor 2 (Homo sapiens); assay: Induction of Nrf2 signalling pathway in ALS patient derived human lymphoblasts harboring SOD1 mutation assessed as increase in HMOX1 mRNA level at 20 uM measured after 24 hrs by RT-qPCR analysis; format: cell-based; settings: Lymphoblastoid cell, filed as activator; summary of the method: as §1
[16] = target: T1, Nuclear factor erythroid 2-related factor 2 (Homo sapiens); assay: Induction of Nrf2 signalling pathway in human lymphoblast assessed as increase in Nrf2 protein level at 20 uM measured after 24 hrs by immunoblot analysis; format: cell-based; settings: Lymphoblastoid cell, filed as activator
Albumin [17] = target: T2, Albumin; assay: Binding affinity to human serum albumin assessed as Stern-Volmer quenching constant by Stern-Volmer plot analysis; format: ADME; settings: isolated protein
[18] = target: T1, Nuclear factor erythroid 2-related factor 2 (Homo sapiens); assay: Activation of Nrf2 transcriptional activity in human SH-SY5Y cells assessed as increase in HO-1 protein levels at 20 uM incubated for 24 hrs by immunoblot analysis; format: cell-based; settings: filed as activator
Summary of the method: (§4)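 SH-SY5Y cells exposed to 20 μM for 4, 8 and 24 h. […] Densitometry normalized to β-actin. Duplicate, at least twice; one-way ANOVA with Tukey post-test.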

[19] = target: T1, Nuclear factor erythroid 2-related factor 2 (Homo sapiens); assay: Induction of Nrf2 signalling pathway in human lymphoblast assessed as increase in HMOX1 mRNA level at 20 uM measured after 24 hrs by RT-qPCR analysis; format: cell-based; settings: Lymphoblastoid cell, filed as activator; summary of the method: as §1
[20] = target: T3, Nuclear factor erythroid 2-related factor 2 (Mus musculus); assay: Activation of Nrf2 transcriptional activity in KEAP1+/+ mouse embryonic fibroblast cells assessed as increase in NQO1 mRNA levels at 20 uM by RT-qPCR analysis; format: cell-based; settings: filed as activator, time 4-24 hrs, TDE = time-dependent effect; summary of the method: as §3
[21] = target: Keap1/Nrf2 (Homo sapiens) (UniProt Q16236+Q14145); assay: Inhibition of Nrf2 (unknown origin)/KEAP1 (unknown origin) protein-protein interaction by measuring inflection temperature at 100 uM by differential scanning fluorimetry; format: protein assay
Keap1/Nrf2 (Homo sapiens), sequence (Q14145 whole entry, looked up, one chain of several): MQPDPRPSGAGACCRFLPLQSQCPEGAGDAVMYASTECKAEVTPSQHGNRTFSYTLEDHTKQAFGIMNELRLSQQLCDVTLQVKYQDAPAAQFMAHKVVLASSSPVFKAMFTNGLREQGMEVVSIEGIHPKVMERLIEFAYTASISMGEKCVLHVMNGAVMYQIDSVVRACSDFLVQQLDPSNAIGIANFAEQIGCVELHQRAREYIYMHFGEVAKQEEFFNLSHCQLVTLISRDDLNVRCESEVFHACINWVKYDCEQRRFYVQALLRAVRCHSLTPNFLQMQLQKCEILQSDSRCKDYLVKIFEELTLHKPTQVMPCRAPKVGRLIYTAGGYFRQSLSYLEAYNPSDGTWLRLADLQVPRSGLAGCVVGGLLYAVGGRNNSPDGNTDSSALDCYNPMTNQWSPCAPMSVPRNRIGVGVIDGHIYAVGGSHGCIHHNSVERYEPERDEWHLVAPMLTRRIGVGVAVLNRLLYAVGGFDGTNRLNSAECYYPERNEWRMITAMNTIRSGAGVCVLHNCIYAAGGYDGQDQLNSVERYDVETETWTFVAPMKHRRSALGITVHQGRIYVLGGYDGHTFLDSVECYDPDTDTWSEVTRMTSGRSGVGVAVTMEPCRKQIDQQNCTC

[22] = target: T1, Nuclear factor erythroid 2-related factor 2 (Homo sapiens); assay: Activation of Nrf2 transcriptional activity in human SH-SY5Y cells assessed as increase in NQO1 protein levels at 20 uM incubated for 24 hrs by immunoblot analysis; format: cell-based; settings: filed as activator; summary of the method: as §4
[23] = target: T1, Nuclear factor erythroid 2-related factor 2 (Homo sapiens); assay: Induction of Nrf2 signalling pathway in ALS patient derived human lymphoblasts harboring SOD1 mutation assessed as increase in HMOX1 protein level at 20 uM measured after 24 hrs by immunoblot analysis; format: cell-based; settings: Lymphoblastoid cell, filed as activator

Rho-associated protein kinase 2, sequence (O75116 whole entry): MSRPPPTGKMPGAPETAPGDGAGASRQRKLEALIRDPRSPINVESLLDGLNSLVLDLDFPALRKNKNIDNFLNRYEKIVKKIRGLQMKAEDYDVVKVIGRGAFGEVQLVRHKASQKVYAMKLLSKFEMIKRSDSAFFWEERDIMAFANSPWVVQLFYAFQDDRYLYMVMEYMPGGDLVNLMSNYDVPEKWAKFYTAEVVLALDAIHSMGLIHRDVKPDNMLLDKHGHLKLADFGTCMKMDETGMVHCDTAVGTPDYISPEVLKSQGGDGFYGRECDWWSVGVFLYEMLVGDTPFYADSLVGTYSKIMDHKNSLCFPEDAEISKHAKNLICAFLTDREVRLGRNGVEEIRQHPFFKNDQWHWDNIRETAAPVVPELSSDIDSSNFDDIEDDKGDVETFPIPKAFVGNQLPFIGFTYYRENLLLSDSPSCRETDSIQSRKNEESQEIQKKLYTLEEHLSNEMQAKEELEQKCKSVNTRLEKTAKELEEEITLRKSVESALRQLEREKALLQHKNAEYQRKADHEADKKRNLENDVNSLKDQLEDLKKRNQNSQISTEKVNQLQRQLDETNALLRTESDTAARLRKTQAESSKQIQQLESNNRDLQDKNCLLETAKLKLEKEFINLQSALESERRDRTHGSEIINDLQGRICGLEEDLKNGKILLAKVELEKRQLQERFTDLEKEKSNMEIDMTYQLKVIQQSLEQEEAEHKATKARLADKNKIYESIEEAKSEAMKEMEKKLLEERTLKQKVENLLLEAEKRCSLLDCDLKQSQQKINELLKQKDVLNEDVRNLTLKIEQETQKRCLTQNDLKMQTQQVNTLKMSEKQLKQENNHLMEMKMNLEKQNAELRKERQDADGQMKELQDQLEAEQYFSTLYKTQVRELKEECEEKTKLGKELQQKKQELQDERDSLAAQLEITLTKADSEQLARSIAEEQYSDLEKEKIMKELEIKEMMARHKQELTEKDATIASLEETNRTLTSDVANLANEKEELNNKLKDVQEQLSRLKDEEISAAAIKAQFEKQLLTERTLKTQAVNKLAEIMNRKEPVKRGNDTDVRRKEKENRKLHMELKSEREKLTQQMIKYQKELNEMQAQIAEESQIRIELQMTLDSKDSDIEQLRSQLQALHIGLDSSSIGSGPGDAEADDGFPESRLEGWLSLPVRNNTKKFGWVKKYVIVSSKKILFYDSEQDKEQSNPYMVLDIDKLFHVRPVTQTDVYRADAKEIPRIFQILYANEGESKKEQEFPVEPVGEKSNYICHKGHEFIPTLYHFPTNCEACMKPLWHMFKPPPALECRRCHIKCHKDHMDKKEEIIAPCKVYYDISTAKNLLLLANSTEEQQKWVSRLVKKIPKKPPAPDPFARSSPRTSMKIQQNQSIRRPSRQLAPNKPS

Q: With `COc1cc(CCC(=O)N2CCN(S(=O)(=O)c3cccc4cnccc34)CC2)ccc1O` as the molecule, how does the IC50 [1] read?
A: > 10 µM

Q: For `O=C(/C=C/c1ccc(O)c(O)c1)N1CCCN(S(=O)(=O)c2cccc3cnccc23)CC1`, which Selectivity ratio (Homo sapiens) is on record?
A: 5.2

Q: What about the Activity [2] of the same molecule?
A: Dde

Q: Which results are given for `O=C(CCc1ccc(O)c(O)c1)N1CCN(S(=O)(=O)c2cccc3cnccc23)CC1`?
A: Selectivity ratio (Homo sapiens): 46.9; Activity [2]: Dde

Q: What does the source list for `O=C(CCc1ccc(O)c(O)c1)N1CCCN(S(=O)(=O)c2cccc3cnccc23)CC1`?
A: Activity [3]: Active; Selectivity ratio (Homo sapiens): 1.4; Activity [4]: Tde; Activity [5]: Active; ka (Albumin [6]): 7.94 10^5L/mol; Activity [7]: Active; Activity [8]: Active; Activity [9]: Active; CLint [10]: 15.3 µL/min/mg; Activity [11]: Active; Activity [12]: Tde; Activity [13]: Tde; Activity [14]: Active; Activity [15]: Active; Activity [16]: Active; KSV (Albumin [17]): 1.68 10^5L/mol; Activity [18]: Active; Activity [19]: Active; Activity [20]: Tde; deltaT [21]: 0.2 °C; Activity [22]: Active; Activity [2]: Dde; Activity [23]: Active
